≈ marks a conversion by molar mass, not a printed value.
Columns and labels:
[1] = Inhibition of human electron transport chain complex 1 in human NCI-H1299 cells assessed as reduction in cellular ATP level measured after 24 hrs by CellTiter-Glo assay; assay type: cell-based; details: Homo sapiens, NCI-H1299, 24 h
In short: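 ATP-dependent luciferase luminescence read in H1299 cells, first without (M1) and then after adding the complex II substrate succinate (M2), to separate complex I block from downstream respiratory-chain inhibition or uncoupling.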

[2] = Lipophilicity, logD of compound; details: octanol/water
[3] = Metabolic stability in rat hepatocyte assessed as maximum bioavailability measured up to 90 mins by LC-MS/MS analysis; assay type: ADME; details: rat hepatocytes, read-out: Fmax
[4] = Inhibition of mouse electron transport chain complex 1 assessed as reduction in cellular ATP measured after 24 hrs by celltiter-glo assay
[5] = Inhibition of rat electron transport chain complex 1 assessed as reduction in cellular ATP measured after 24 hrs by celltiter-glo assay
[6] = Inhibition of dog electron transport chain complex 1 assessed as reduction in cellular ATP measured after 24 hrs by celltiter-glo assay; details: Canis lupus familiaris
[7] = Solubility of the compound at pH 6.5; details: buffer
[8] = Apparent permeability across apical to basolateral side in human Caco2 cells assessed as drug recovery at 2 uM and measured for 2 hrs by LC-MS/MS analysis; details: Caco-2
[9] = Efflux ratio of apparent permeability across basolateral to apical side over apical to basolateral side in human Caco2 cells at 2 uM incubated for 2 hrs by LC-MS/MS analysis; details: Caco-2
Cytochrome P450 1A2 = molecular target: T1, Cytochrome P450 1A2 (Homo sapiens, UniProt P05177); test: Inhibition of CYP1A2 in human liver microsomes using phenacetin as substrate by LC-MS/MS analysis
T1 sequence (P05177 whole entry): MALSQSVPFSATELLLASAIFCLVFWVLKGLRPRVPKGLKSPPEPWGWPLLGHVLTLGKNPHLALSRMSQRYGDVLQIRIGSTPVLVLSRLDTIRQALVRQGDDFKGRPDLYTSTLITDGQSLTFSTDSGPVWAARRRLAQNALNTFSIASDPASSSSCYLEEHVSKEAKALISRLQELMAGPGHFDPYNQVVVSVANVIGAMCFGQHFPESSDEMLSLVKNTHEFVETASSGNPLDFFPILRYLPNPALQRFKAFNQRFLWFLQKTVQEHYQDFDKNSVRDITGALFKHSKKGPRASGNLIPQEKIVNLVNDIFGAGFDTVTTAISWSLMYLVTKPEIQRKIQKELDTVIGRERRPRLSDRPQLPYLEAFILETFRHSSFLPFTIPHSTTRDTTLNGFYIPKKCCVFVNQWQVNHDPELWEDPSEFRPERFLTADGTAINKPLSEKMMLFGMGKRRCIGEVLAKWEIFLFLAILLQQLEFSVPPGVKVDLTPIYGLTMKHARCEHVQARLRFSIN

Cytochrome P450 2C8 = molecular target: T2, Cytochrome P450 2C8 (Homo sapiens, UniProt P10632); test: Inhibition of CYP2C8 in human liver microsomes using amodiaquine as substrate by LC-MS/MS analysis
T2 sequence (P10632 whole entry): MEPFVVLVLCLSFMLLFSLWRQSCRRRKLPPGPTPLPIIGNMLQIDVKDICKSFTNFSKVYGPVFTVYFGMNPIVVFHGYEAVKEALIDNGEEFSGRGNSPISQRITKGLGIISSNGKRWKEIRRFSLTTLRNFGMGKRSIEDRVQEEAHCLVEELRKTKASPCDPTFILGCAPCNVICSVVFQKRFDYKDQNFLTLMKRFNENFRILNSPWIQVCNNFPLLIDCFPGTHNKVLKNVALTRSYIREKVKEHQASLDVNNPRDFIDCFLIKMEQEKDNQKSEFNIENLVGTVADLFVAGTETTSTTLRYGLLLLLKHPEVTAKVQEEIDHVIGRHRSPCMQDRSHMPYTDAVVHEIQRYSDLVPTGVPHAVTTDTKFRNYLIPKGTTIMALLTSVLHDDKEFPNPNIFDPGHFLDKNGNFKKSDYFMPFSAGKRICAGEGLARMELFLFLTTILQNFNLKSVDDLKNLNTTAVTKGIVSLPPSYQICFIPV

Cytochrome P450 2C9 = Cytochrome P450 2C9 (Homo sapiens, UniProt P11712); test: Inhibition of CYP2C9 in human liver microsomes using diclofenac as substrate by LC-MS/MS analysis
Cytochrome P450 2D6 = Cytochrome P450 2D6 (Homo sapiens, UniProt P10635); test: Inhibition of CYP2D6 in human liver microsomes using dextromethorphan as substrate by LC-MS/MS analysis
Cytochrome P450 3A4 = Cytochrome P450 3A4 (Homo sapiens, UniProt P08684); test: Inhibition of CYP3A4 in human liver microsomes using midazolam as substrate by LC-MS/MS analysis
[10] = molecular target: T3, Nuclear receptor subfamily 1 group I member 2 (Homo sapiens, UniProt O75469); test: Transactivation of PXR (unknown origin) expressed in human DPX2 cells co-expressing luciferase gene under control of CYP3A4 promoter assessed as increase in luciferase activity incubated for 24 hrs by luminescence based analysis; details: dpx2, 24 h
T3 sequence (O75469 whole entry): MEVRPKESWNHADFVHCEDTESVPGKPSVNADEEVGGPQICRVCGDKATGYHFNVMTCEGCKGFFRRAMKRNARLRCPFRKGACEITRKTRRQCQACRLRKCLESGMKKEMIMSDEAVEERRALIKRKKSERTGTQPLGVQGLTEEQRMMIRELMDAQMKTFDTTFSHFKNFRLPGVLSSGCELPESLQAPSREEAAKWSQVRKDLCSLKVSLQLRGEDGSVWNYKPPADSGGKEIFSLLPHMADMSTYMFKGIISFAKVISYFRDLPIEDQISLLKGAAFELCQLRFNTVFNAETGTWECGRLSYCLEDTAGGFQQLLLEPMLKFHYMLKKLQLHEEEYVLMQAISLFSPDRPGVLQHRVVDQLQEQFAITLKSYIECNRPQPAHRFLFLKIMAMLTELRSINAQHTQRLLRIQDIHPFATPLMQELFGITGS

[11] = molecular target: Voltage-gated inwardly rectifying potassium channel KCNH2 (Homo sapiens, UniProt Q12809); test: Inhibition of human ERG by patch-clamp assay
[12] = Plasma protein binding in mouse assessed as fraction unbound incubated for 6 to 8 hrs by LC-MS/MS analysis; assay type: ADME, cell-free; details: time 6-8 hrs
[13] = Volume of distribution at steady state in Wistar rat plasma at 0.4 mg/kg, iv by LC-MS/MS analysis; assay type: ADME, organism-based; details: read-out: Vdss
[14] = Half life in Wistar rat plasma at 0.4 mg/kg, iv by LC-MS/MS analysis; assay type: ADME, organism-based
[15] = AUC in Wistar rat plasma at 0.8 mg/kg, po by LC-MS/MS analysis; assay type: ADME, organism-based; design: dose 0.8 mg/kg; details: in vivo
[16] = Oral bioavailability in Wistar rat plasma at 0.8 mg/kg by LC-MS/MS analysis; assay type: ADME, organism-based
[17] = Clearance in male Wistar rat blood at 0.4 mg/kg, iv by LC-MS/MS analysis

Cytochrome P450 2D6, sequence (P10635 whole entry): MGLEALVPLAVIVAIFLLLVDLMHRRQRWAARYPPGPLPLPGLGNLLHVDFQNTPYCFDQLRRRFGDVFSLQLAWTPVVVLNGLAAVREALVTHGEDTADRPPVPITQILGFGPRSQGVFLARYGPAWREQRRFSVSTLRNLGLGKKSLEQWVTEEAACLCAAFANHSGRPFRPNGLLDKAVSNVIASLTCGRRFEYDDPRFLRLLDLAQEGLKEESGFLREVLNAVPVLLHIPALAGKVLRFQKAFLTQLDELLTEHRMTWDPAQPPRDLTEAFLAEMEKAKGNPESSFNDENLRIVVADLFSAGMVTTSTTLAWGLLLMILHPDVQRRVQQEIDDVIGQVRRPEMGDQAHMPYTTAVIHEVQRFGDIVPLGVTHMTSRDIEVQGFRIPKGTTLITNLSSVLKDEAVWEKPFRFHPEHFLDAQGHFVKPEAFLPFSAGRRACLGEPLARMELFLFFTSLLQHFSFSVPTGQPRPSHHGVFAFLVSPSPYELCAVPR
Cytochrome P450 2C9, sequence (P11712 whole entry): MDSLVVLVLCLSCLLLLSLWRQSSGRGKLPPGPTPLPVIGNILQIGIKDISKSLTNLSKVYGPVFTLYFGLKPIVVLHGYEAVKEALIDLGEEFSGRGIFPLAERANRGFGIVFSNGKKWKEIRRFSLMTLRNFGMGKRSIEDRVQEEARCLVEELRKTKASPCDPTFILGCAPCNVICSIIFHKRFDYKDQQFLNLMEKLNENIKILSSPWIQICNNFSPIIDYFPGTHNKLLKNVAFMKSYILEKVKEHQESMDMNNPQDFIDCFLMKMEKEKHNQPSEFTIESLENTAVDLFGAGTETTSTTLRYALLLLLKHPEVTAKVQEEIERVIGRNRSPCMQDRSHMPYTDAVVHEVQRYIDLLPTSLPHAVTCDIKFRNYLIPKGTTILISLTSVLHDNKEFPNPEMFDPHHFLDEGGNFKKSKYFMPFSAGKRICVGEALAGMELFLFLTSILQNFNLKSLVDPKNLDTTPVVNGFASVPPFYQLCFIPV
Cytochrome P450 3A4, sequence (P08684 whole entry): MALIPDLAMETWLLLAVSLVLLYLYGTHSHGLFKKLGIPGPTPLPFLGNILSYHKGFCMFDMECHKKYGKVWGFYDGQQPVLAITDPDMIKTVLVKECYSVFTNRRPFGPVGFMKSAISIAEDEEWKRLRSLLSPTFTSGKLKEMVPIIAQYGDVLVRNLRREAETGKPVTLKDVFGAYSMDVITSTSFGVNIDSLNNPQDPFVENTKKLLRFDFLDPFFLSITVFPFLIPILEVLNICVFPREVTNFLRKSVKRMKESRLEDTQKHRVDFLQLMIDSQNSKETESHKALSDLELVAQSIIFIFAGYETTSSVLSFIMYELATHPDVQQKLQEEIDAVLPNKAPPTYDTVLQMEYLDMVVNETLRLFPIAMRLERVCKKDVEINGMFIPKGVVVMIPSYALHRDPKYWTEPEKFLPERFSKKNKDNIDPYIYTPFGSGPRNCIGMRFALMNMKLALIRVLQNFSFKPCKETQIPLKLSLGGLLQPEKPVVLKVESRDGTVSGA
Voltage-gated inwardly rectifying potassium channel KCNH2, sequence (Q12809 whole entry): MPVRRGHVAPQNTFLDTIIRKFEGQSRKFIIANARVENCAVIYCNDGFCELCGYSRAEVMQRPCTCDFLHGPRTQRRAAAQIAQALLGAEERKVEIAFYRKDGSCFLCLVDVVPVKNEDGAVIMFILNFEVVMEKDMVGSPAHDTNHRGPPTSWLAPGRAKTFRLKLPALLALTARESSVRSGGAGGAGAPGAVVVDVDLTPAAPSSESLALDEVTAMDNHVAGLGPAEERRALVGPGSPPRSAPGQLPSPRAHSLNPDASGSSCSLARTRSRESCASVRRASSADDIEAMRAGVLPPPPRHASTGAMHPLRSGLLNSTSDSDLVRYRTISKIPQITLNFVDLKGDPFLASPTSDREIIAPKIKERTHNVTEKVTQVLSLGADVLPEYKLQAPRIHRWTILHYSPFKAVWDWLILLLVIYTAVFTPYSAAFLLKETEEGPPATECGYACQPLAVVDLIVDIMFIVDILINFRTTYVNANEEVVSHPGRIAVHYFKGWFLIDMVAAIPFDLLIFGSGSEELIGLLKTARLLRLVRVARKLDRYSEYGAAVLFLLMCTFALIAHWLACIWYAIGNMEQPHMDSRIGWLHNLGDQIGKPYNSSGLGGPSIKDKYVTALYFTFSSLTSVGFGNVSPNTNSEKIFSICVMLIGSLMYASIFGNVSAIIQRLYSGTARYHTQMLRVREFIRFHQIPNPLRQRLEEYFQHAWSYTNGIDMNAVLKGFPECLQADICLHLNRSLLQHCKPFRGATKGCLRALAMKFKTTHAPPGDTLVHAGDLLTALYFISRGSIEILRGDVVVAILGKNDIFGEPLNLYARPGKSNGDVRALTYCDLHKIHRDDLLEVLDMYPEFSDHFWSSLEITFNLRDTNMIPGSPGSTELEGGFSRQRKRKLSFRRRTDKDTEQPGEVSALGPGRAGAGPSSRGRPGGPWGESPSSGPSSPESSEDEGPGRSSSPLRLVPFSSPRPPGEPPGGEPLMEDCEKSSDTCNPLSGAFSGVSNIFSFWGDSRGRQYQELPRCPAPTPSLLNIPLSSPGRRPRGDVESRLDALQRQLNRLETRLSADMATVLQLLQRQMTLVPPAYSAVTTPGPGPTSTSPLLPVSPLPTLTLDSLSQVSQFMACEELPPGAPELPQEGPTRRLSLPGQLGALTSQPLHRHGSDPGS

logD [2]: 2.8
Fh at 1.5 h [3]: 81%
solubility [7]: 1.6 µg/mL (≈ 3.85 µM)
Papp A→B at 2 h, 2 µM [8]: 9.2 ×10⁻⁶ cm/s
efflux ratio at 2 h, 2 µM [9]: 0.44
IC50 (Cytochrome P450 1A2): > 20 µM
IC50 (Cytochrome P450 2C8): 7.8 µM
IC50 (Cytochrome P450 2C9): 15 µM
IC50 (Cytochrome P450 2D6): > 20 µM
IC50 (Cytochrome P450 3A4): > 20 µM
MEC [10]: > 50 µM
Fu [12]: 0.43%
Vd [13]: 2.2 L/kg
half-life [14]: 6.2 h
AUC [15]: 3.1 kg·h/L
bioavailability [16]: 76%
clearance [17]: 6.67 mL/min/kg
Compound: c1ccc2oc(-c3csc(C4CCN(Cc5nc6ncccc6[nH]5)CC4)n3)cc2c1
IC50 [1]: 0.079 µM
IC50 [4]: 0.038 µM
IC50 [5]: 0.027 µM
IC50 [6]: 0.047 µM
IC50 [11]: 3 µM

Reference: ChEMBL document CHEMBL5046307 (ACS Med Chem Lett, 2022)
